According to ChEMBL document CHEMBL1129264, “Mercaptoacyl dipeptides as orally active dual inhibitors of angiotensin-converting enzyme and neutral endopeptidase” (1996):

Key:
Type in all cases: organism-based
[1] = biological target: T1, Angiotensin-converting enzyme (Rattus norvegicus) (UniProt P47820); test: Compound was tested for plasma inhibition of Angiotensin I converting enzyme activity in the conscious rat. Expressed as Inhibition of AI pressor response at 6 hr at a dose of 12.5 mg/kg po; set-up: dose 12.5 mg/kg
T1 sequence (whole entry): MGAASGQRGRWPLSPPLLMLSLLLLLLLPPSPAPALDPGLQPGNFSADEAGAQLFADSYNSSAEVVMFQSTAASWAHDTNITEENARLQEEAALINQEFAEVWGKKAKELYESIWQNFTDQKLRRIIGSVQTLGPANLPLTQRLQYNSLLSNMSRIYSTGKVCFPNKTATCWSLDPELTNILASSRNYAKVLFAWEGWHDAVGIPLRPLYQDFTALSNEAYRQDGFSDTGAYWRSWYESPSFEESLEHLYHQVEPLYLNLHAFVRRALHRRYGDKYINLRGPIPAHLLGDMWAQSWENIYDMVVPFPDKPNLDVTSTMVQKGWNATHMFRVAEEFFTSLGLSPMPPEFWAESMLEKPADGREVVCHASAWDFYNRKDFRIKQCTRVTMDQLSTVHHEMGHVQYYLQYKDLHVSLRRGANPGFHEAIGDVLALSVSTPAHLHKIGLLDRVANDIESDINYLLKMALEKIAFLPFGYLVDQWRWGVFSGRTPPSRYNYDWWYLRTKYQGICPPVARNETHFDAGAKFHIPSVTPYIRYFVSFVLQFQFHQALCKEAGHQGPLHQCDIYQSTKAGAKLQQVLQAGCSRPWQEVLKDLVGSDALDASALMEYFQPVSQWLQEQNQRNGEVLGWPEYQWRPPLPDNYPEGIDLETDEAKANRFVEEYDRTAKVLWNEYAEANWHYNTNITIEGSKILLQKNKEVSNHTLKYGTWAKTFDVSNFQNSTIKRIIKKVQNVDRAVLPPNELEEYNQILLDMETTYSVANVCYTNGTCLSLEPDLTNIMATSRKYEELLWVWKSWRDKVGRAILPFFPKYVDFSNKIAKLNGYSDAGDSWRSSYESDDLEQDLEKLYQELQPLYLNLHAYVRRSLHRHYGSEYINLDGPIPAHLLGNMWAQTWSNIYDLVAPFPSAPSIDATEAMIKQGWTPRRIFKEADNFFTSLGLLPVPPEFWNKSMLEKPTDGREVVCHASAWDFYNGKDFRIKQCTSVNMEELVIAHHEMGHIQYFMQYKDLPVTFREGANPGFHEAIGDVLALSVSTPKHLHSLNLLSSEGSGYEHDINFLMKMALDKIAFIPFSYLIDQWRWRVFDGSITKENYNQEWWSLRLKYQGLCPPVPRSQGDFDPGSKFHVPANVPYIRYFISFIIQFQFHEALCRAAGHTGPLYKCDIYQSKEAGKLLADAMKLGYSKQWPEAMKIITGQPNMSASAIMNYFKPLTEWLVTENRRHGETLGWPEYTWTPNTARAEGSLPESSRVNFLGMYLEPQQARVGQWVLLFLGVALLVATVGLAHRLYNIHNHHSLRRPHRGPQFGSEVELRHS
Outline: (§1)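 Male conscious normotensive Sprague-Dawley rats (275-390 g), prepared under methohexital sodium (75 mg/kg ip) with femoral arterial and venous catheters. The next day, pressor responses to three angiotensin-I challenges (300 ng/kg iv) were recorded. Compound was then given orally and angiotensin-I challenges were repeated at set times. Percent inhibition is relative to the mean of the three baseline responses.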

[2] = biological target: T1, Angiotensin-converting enzyme (Rattus norvegicus); test: Compound was tested for plasma inhibition of Angiotensin I converting enzyme activity in the conscious rat. Expressed as Inhibition of AI pressor response at 2 hr at a dose of 12.5 mg/kg po; set-up: dose 12.5 mg/kg
Outline: (§2)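 Male conscious normotensive Sprague-Dawley rats (275-390 g), given femoral arterial and venous catheters under methohexital sodium (75 mg/kg ip) anesthesia. Next day, pressor responses to three angiotensin-I challenges (300 ng/kg iv) recorded by direct arterial pressure. Compound then dosed orally, and AI challenge repeated at set times. Each post-dose response compared with the mean of the three baseline responses, giving % inhibition.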

[3] = biological target: T1, Angiotensin-converting enzyme (Rattus norvegicus); test: Compound was tested for plasma inhibition of Angiotensin I converting enzyme activity in the conscious rat. Expressed as Inhibition of AI pressor response at 1 hr at a dose of 12.5 mg/kg po; set-up: dose 12.5 mg/kg; outline: as §2
[4] = biological target: T1, Angiotensin-converting enzyme (Rattus norvegicus); test: Compound was tested for plasma inhibition of Angiotensin I converting enzyme activity in the conscious rat. Expressed as Inhibition of AI pressor response at 4 hr at a dose of 12.5 mg/kg po; set-up: dose 12.5 mg/kg; outline: as §2
[5] = biological target: T1, Angiotensin-converting enzyme (Rattus norvegicus); test: Compound was tested for plasma inhibition of Angiotensin I converting enzyme activity in the conscious rat. Expressed as Inhibition of AI pressor response at 2 hr at a dose of 12 mg/kg po; set-up: dose 12 mg/kg; outline: as §2
[6] = biological target: T1, Angiotensin-converting enzyme (Rattus norvegicus); test: Compound was tested for plasma inhibition of Angiotensin I converting enzyme activity in the conscious rat. Expressed as Inhibition of AI pressor response at 6 hr at a dose of 12 mg/kg po; set-up: dose 12 mg/kg; outline: as §1
[7] = biological target: T1, Angiotensin-converting enzyme (Rattus norvegicus); test: Compound was tested for plasma inhibition of Angiotensin I converting enzyme activity in the conscious rat. Expressed as Inhibition of AI pressor response at 1 hr at a dose of 12 mg/kg po; set-up: dose 12 mg/kg; outline: as §2
[8] = biological target: T1, Angiotensin-converting enzyme (Rattus norvegicus); test: Compound was tested for plasma inhibition of Angiotensin I converting enzyme activity in the conscious rat. Expressed as Inhibition of AI pressor response at 4 hr at a dose of 12 mg/kg po; set-up: dose 12 mg/kg; outline: as §2
[9] = biological target: T1, Angiotensin-converting enzyme (Rattus norvegicus); test: Compound was tested for plasma inhibition of Angiotensin I converting enzyme activity in the conscious rat. Expressed as Inhibition of AI pressor response at 1 hr at a dose of 13.4 mg/kg po; set-up: dose 13.4 mg/kg; outline: as §2
[10] = biological target: T1, Angiotensin-converting enzyme (Rattus norvegicus); test: Compound was tested for plasma inhibition of Angiotensin I converting enzyme activity in the conscious rat. Expressed as Inhibition of AI pressor response at 4 hr at a dose of 13.4 mg/kg po; set-up: dose 13.4 mg/kg; outline: as §1
[11] = biological target: T1, Angiotensin-converting enzyme (Rattus norvegicus); test: Compound was tested for plasma inhibition of Angiotensin I converting enzyme activity in the conscious rat. Expressed as Inhibition of AI pressor response at 2 hr at a dose of 13.4 mg/kg po; set-up: dose 13.4 mg/kg; outline: as §2
[12] = biological target: T1, Angiotensin-converting enzyme (Rattus norvegicus); test: Compound was tested for plasma inhibition of Angiotensin I converting enzyme activity in the conscious rat. Expressed as Inhibition of AI pressor response at 6 hr at a dose of 13.4 mg/kg po; set-up: dose 13.4 mg/kg; outline: as §1
[13] = biological target: T1, Angiotensin-converting enzyme (Rattus norvegicus); test: Compound was tested for plasma inhibition of Angiotensin I converting enzyme activity in the conscious rat. Expressed as Inhibition of AI pressor response at 2 hr at a dose of 12.3 mg/kg po; set-up: dose 12.3 mg/kg; outline: as §2
[14] = biological target: T1, Angiotensin-converting enzyme (Rattus norvegicus); test: Compound was tested for plasma inhibition of Angiotensin I converting enzyme activity in the conscious rat. Expressed as Inhibition of AI pressor response at 6 hr at a dose of 12.3 mg/kg po; set-up: dose 12.3 mg/kg; outline: as §1
[15] = biological target: T1, Angiotensin-converting enzyme (Rattus norvegicus); test: Compound was tested for plasma inhibition of Angiotensin I converting enzyme activity in the conscious rat. Expressed as Inhibition of AI pressor response at 1 hr at a dose of 12.3 mg/kg po; set-up: dose 12.3 mg/kg; outline: as §2
[16] = biological target: T1, Angiotensin-converting enzyme (Rattus norvegicus); test: Compound was tested for plasma inhibition of Angiotensin I converting enzyme activity in the conscious rat. Expressed as Inhibition of AI pressor response at 4 hr at a dose of 12.3 mg/kg po; set-up: dose 12.3 mg/kg; outline: as §2
[17] = biological target: T1, Angiotensin-converting enzyme (Rattus norvegicus); test: Compound was tested for plasma inhibition of Angiotensin I converting enzyme activity in the conscious rat. Expressed as Inhibition of AI pressor response at 1 hr at a dose of 14.1 mg/kg po; set-up: dose 14.1 mg/kg; outline: as §2
[18] = biological target: T1, Angiotensin-converting enzyme (Rattus norvegicus); test: Compound was tested for plasma inhibition of Angiotensin I converting enzyme activity in the conscious rat. Expressed as Inhibition of AI pressor response at 2 hr at a dose of 14.1 mg/kg po; set-up: dose 14.1 mg/kg; outline: as §2

Compound: CCOC(=O)[C@H](Cc1ccc(O)cc1)NC(=O)C1(NC(=O)[C@H](SC(=O)COC)C(C)C)CCCC1
- inhibition [1]: 34%
- inhibition [2]: 77%
- inhibition [3]: 81%
- inhibition [4]: 70%

Compound: C=CCOC(=O)[C@H](Cc1ccc(O)cc1)NC(=O)C1(NC(=O)[C@H](SC(C)=O)C(C)C)CCCC1
- inhibition [5]: 75%
- inhibition [6]: 59%
- inhibition [7]: 68%
- inhibition [8]: 67%

Compound: CCOC(=O)[C@H](Cc1ccc(OC(=O)C(C)C)cc1)NC(=O)C1(NC(=O)[C@H](SC(C)=O)C(C)C)CCCC1
- inhibition [9]: 73%
- inhibition [10]: 63%
- inhibition [11]: 75%
- inhibition [12]: 46%

Compound: CCCOc1ccc(C[C@H](NC(=O)C2(NC(=O)[C@H](SC(C)=O)C(C)C)CCCC2)C(=O)OCC)cc1
- inhibition [13]: 80%
- inhibition [14]: 68%
- inhibition [15]: 90%
- inhibition [16]: 72%

Compound: CCCCOC(=O)[C@H](Cc1ccc(O)cc1)NC(=O)C1(NC(=O)[C@H](SC(=O)C2CCCCC2)C(C)C)CCCC1
- inhibition [17]: -3%
- inhibition [18]: 8%
